“And” between values parts separate entries of the source, which are not always exact repeats. Identical values can stand only once.
Columns and labels:
Assay type in all cases: toxicity, cell-based
[1] = tested on: Fibroblast; test: Multiplex assay against human fibroblast
Procedure, shortened: (§1)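 Four dyes were applied at seeding to live cells: Hoechst33342, BioTracker Green Microtubule Cytoskeleton Dye, MitoTracker Red and Annexin V Alexa Fluor 680. Imaging after compound addition used a CQ1 microscope at 37°C and 5% CO2. CellPathfinder machine-learning gating then sorted cells into Hoechst high-intensity objects or normal cells, normal cells into healthy, pyknosed or fragmented nuclei, and pyknosed cells into mitotic or apoptotic, with tubulin, mitochondrial-mass and membrane-permeability phenotypes given as per cents of healthy-nucleus cells.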

[2] = tested on: HEK-293T; test: Multiplex assay against HEK293T; details: human; procedure, shortened: as §1
[3] = tested on: U2OS; test: Multiplex assay against U2OS; details: human; procedure, shortened: as §1
[4] = 12 h, 1 µM, compound concentration 1 uM
[5] = 12 h, 10 µM, compound concentration 10 uM
[6] = 24 h, 1 µM, compound concentration 1 uM
[7] = 24 h, 10 µM, compound concentration 10 uM
[8] = 48 h, 1 µM, compound concentration 1 uM
[9] = 48 h, 10 µM, compound concentration 10 uM

## Cc1cnc(-c2cc(N3CCN(C(=O)CCS(C)(=O)=O)CC3)ncc2Cl)c(C)c1
[1]; [4]
  Population Apoptotic (%): 36% and 31%
  Population Fragmented Nuclei (%): 9% and 22%
  Population Healthy Nuclei (%): 71% and 36%
  Population Hoechst High Intensity Objects (%): 1% and 9%
  Population Membrane Permeable-Phenotype (%): 0% and 7%
  Population Mitochondria Different-Phenotype (%): 7% and 10%
  Population Mitotic Cells (%): 63% and 68%
  Population Normal (%): 98% and 90%
  Population Pyknosed Nuclei (%): 19% and 41%
  Population Tubulin-Different-Phenotype (%): 20% and 50%
  Total Cell Count: 99 and 85
[1]; [5]
  Population Apoptotic (%): 40% and 26%
  Population Fragmented Nuclei (%): 13% and 21%
  Population Healthy Nuclei (%): 71% and 63%
  Population Hoechst High Intensity Objects (%): 4% and 1%
  Population Membrane Permeable-Phenotype (%): 1%
  Population Mitochondria Different-Phenotype (%): 2%
  Population Mitotic Cells (%): 60% and 73%
  Population Normal (%): 95% and 98%
  Population Pyknosed Nuclei (%): 14% and 15%
  Population Tubulin-Different-Phenotype (%): 24% and 37%
  Total Cell Count: 142 and 121
[1]; [6]
  Population Apoptotic (%): 54% and 47%
  Population Healthy Nuclei (%): 76% and 38%
  Population Hoechst High Intensity Objects (%): 6% and 10%
  Population Membrane Permeable-Phenotype (%): 2% and 3%
  Population Mitochondria Different-Phenotype (%): 4% and 0%
  Population Mitotic Cells (%): 45% and 52%
  Population Normal (%): 93% and 89%
  Population Pyknosed Nuclei (%): 12% and 25%
  Population Tubulin-Different-Phenotype (%): 30% and 61%
  Total Cell Count: 97 and 91
[1]; [7]
  Population Apoptotic (%): 46% and 42%
  Population Fragmented Nuclei (%): 10% and 19%
  Population Healthy Nuclei (%): 79% and 67%
  Population Hoechst High Intensity Objects (%): 0% and 4%
  Population Membrane Permeable-Phenotype (%): 2%
  Population Mitochondria Different-Phenotype (%): 6% and 9%
  Population Mitotic Cells (%): 53% and 57%
  Population Normal (%): 99% and 95%
  Population Pyknosed Nuclei (%): 9% and 12%
  Population Tubulin-Different-Phenotype (%): 28% and 38%
  Total Cell Count: 135 and 116
[1]; [8]
  Population Apoptotic (%): 69% and 36%
  Population Fragmented Nuclei (%): 19% and 40%
  Population Healthy Nuclei (%): 58% and 47%
  Population Hoechst High Intensity Objects (%): 2% and 5%
  Population Membrane Permeable-Phenotype (%): 0% and 12%
  Population Mitochondria Different-Phenotype (%): 1% and 9%
  Population Mitotic Cells (%): 30% and 63%
  Population Normal (%): 97% and 94%
  Population Pyknosed Nuclei (%): 21% and 12%
  Population Tubulin-Different-Phenotype (%): 33% and 70%
  Total Cell Count: 109 and 92
[1]; [9]
  Population Apoptotic (%): 50% and 75%
  Population Fragmented Nuclei (%): 21% and 29%
  Population Healthy Nuclei (%): 69% and 61%
  Population Hoechst High Intensity Objects (%): 2% and 3%
  Population Membrane Permeable-Phenotype (%): 0% and 2%
  Population Mitochondria Different-Phenotype (%): 7% and 5%
  Population Mitotic Cells (%): 50% and 25%
  Population Normal (%): 97% and 96%
  Population Pyknosed Nuclei (%): 8% and 9%
  Population Tubulin-Different-Phenotype (%): 33%
  Total Cell Count: 141 and 131
[2]; [4]
  Population Apoptotic (%): 29% and 42%
  Population Fragmented Nuclei (%): 6%
  Population Healthy Nuclei (%): 76% and 75%
  Population Hoechst High Intensity Objects (%): 4% and 9%
  Population Membrane Permeable-Phenotype (%): 0%
  Population Mitochondria Different-Phenotype (%): 50% and 69%
  Population Mitotic Cells (%): 70% and 57%
  Population Normal (%): 95% and 90%
  Population Pyknosed Nuclei (%): 16% and 17%
  Population Tubulin-Different-Phenotype (%): 33% and 24%
  Total Cell Count: 276 and 294
[2]; [5]
  Population Apoptotic (%): 42% and 45%
  Population Fragmented Nuclei (%): 7%
  Population Healthy Nuclei (%): 82% and 75%
  Population Hoechst High Intensity Objects (%): 10% and 7%
  Population Membrane Permeable-Phenotype (%): 0%
  Population Mitochondria Different-Phenotype (%): 47% and 70%
  Population Mitotic Cells (%): 57% and 54%
  Population Normal (%): 89% and 92%
  Population Pyknosed Nuclei (%): 10% and 17%
  Population Tubulin-Different-Phenotype (%): 40% and 39%
  Total Cell Count: 409 and 288
[2]; [6]
  Population Apoptotic (%): 36% and 40%
  Population Fragmented Nuclei (%): 8% and 7%
  Population Healthy Nuclei (%): 78% and 83%
  Population Hoechst High Intensity Objects (%): 2% and 6%
  Population Membrane Permeable-Phenotype (%): 1% and 0%
  Population Mitochondria Different-Phenotype (%): 30% and 36%
  Population Mitotic Cells (%): 63% and 60%
  Population Normal (%): 97% and 93%
  Population Pyknosed Nuclei (%): 12% and 9%
  Population Tubulin-Different-Phenotype (%): 21% and 13%
  Total Cell Count: 368 and 413
[2]; [7]
  Population Apoptotic (%): 33% and 51%
  Population Fragmented Nuclei (%): 15% and 7%
  Population Healthy Nuclei (%): 76% and 80%
  Population Hoechst High Intensity Objects (%): 5%
  Population Membrane Permeable-Phenotype (%): 0%
  Population Mitochondria Different-Phenotype (%): 29% and 47%
  Population Mitotic Cells (%): 66% and 48%
  Population Normal (%): 94%
  Population Pyknosed Nuclei (%): 8% and 12%
  Population Tubulin-Different-Phenotype (%): 31% and 22%
  Total Cell Count: 550 and 392
[2]; [8]
  Population Apoptotic (%): 27% and 34%
  Population Fragmented Nuclei (%): 17% and 14%
  Population Healthy Nuclei (%): 76% and 78%
  Population Hoechst High Intensity Objects (%): 1% and 2%
  Population Membrane Permeable-Phenotype (%): 1% and 0%
  Population Mitochondria Different-Phenotype (%): 17% and 22%
  Population Mitotic Cells (%): 72% and 65%
  Population Normal (%): 98% and 97%
  Population Pyknosed Nuclei (%): 6%
  Population Tubulin-Different-Phenotype (%): 10% and 6%
  Total Cell Count: 718 and 595
[2]; [9]
  Population Apoptotic (%): 25% and 36%
  Population Fragmented Nuclei (%): 14%
  Population Healthy Nuclei (%): 78% and 77%
  Population Hoechst High Intensity Objects (%): 4% and 3%
  Population Membrane Permeable-Phenotype (%): 0%
  Population Mitochondria Different-Phenotype (%): 23% and 32%
  Population Mitotic Cells (%): 74% and 63%
  Population Normal (%): 95% and 96%
  Population Pyknosed Nuclei (%): 7% and 8%
  Population Tubulin-Different-Phenotype (%): 17% and 15%
  Total Cell Count: 753 and 576
[3]; [4]
  Population Apoptotic (%): 86% and 100%
  Population Fragmented Nuclei (%): 37% and 18%
  Population Healthy Nuclei (%): 54% and 73%
  Population Hoechst High Intensity Objects (%): 2% and 1%
  Population Membrane Permeable-Phenotype (%): 10%
  Population Mitochondria Different-Phenotype (%): 1% and 7%
  Population Mitotic Cells (%): 13% and 0%
  Population Normal (%): 97% and 98%
  Population Pyknosed Nuclei (%): 8%
  Population Tubulin-Different-Phenotype (%): 2% and 7%
  Total Cell Count: 183 and 111
[3]; [5]
  Population Apoptotic (%): 85% and 75%
  Population Fragmented Nuclei (%): 24% and 17%
  Population Healthy Nuclei (%): 67% and 73%
  Population Hoechst High Intensity Objects (%): 1%
  Population Mitochondria Different-Phenotype (%): 3% and 7%
  Population Mitotic Cells (%): 14% and 25%
  Population Normal (%): 98%
  Population Pyknosed Nuclei (%): 8% and 9%
  Total Cell Count: 258 and 88
[3]; [6]
  Population Apoptotic (%): 80% and 90%
  Population Fragmented Nuclei (%): 30% and 17%
  Population Healthy Nuclei (%): 62% and 75%
  Population Hoechst High Intensity Objects (%): 2%
  Population Membrane Permeable-Phenotype (%): 5% and 8%
  Population Mitochondria Different-Phenotype (%): 3% and 5%
  Population Mitotic Cells (%): 20% and 10%
  Population Normal (%): 97%
  Population Pyknosed Nuclei (%): 6% and 7%
  Population Tubulin-Different-Phenotype (%): 2% and 8%
  Total Cell Count: 220 and 136
[3]; [7]
  Population Apoptotic (%): 80% and 85%
  Population Fragmented Nuclei (%): 20% and 21%
  Population Healthy Nuclei (%): 74% and 64%
  Population Hoechst High Intensity Objects (%): 2% and 0%
  Population Mitochondria Different-Phenotype (%): 2% and 1%
  Population Mitotic Cells (%): 20% and 14%
  Population Normal (%): 97% and 99%
  Population Pyknosed Nuclei (%): 4% and 13%
  Population Tubulin-Different-Phenotype (%): 0% and 7%
  Total Cell Count: 309 and 103
[3]; [8]
  Population Apoptotic (%): 78% and 95%
  Population Fragmented Nuclei (%): 29% and 15%
  Population Healthy Nuclei (%): 63% and 73%
  Population Hoechst High Intensity Objects (%): 0% and 1%
  Population Membrane Permeable-Phenotype (%): 3% and 4%
  Population Mitochondria Different-Phenotype (%): 2% and 5%
  Population Normal (%): 99% and 98%
  Population Pyknosed Nuclei (%): 7% and 10%
  Population Tubulin-Different-Phenotype (%): 1% and 3%
  Total Cell Count: 325 and 184
[3]; [9]
  Population Apoptotic (%): 94% and 100%
  Population Fragmented Nuclei (%): 11% and 22%
  Population Healthy Nuclei (%): 80% and 71%
  Population Hoechst High Intensity Objects (%): 1% and 3%
  Population Membrane Permeable-Phenotype (%): 4% and 13%
  Population Mitochondria Different-Phenotype (%): 2% and 7%
  Population Mitotic Cells (%): 5% and 0%
  Population Normal (%): 98% and 96%
  Population Pyknosed Nuclei (%): 7% and 5%
  Population Tubulin-Different-Phenotype (%): 2% and 7%

Source: ChEMBL document CHEMBL5724801, “EUbOPEN Chemogenomics Library - Multiplex” (2024)
